Experimental data: ChEMBL document CHEMBL3525987, “Assessment of exposure of metabolites in preclinical species and humans at steady state from the single-dose radiolabeled absorption, distribution, metabolism, and excretion studies: a case study” (Drug Metab Dispos, 2012)

What was measured:
Conditions in all cases: in vivo
Homo sapiens [1] = assay: Drug level in human plasma at 100 mg, po administered as single dose measured after 36 hrs by liquid scintillation counting; type: ADME, organism-based; design: dosed compound name [14C]lixivaptan
How it was run: (§1)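 Healthy male volunteers fasted ≥10 h, given single oral 100 mg (200 µCi) [14C]drug as two 50-mg capsules with 250 ml water. Plasma (from ~50 ml blood) at 0.5, 2, 4, 8, 12, 24, 36 h, profiled per subject. Acetonitrile extraction, C18 radio-HPLC with 0.2% formic acid acetonitrile/water gradient, on-line radioactivity detection as % plasma radioactivity; ng-equiv/ml from % × total radioactivity.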

Rattus norvegicus [2] = assay: Half life as total radioactivity in male Sprague-Dawley rat plasma at 10 mg/kg, po administered as single dose via gavage by LC-MS/MS analysis; type: ADME, organism-based; design: dose 10 mg/kg, dosed compound name [14C]lixivaptan, route oral
How it was run: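 Jugular-vein cannulated SD rats (5/gender) given gavage [14C]drug 10 mg/kg in pluronic F68/water; K2EDTA blood 0.25-168 h with donor blood replacement. Parent by validated LC-MS/MS, radioactivity by LSC; Tmax observed; t1/2 = 0.693/kel by terminal log-linear regression.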

Canis familiaris [3] = assay: Total Drug recovery in male beagle dog at 10 mg/kg, po administered as single dose via gavage measured after 168 hrs by liquid scintillation counting; type: ADME, organism-based, Canis lupus familiaris; design: dose 10 mg/kg, dosed compound name [14C]lixivaptan, route oral
How it was run: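 Four male dogs, fasted 18 h, given [14C]drug by gavage as a 5.0 mg/ml suspension in pluronic F68/deionized water (2 ml/kg, 1.04 μCi/mg), followed by a 10 ml water rinse. Urine and feces collected frozen over dry ice at 0-8, 8-24 h, then every 24 h for 7 days. Feces combusted before LSC; total includes cage wash/debris.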

Rattus norvegicus [4] = assay: Total Drug recovery in female Sprague-Dawley rat at 10 mg/kg, po administered as single dose via gavage measured after 168 hrs by liquid scintillation counting; type: ADME, organism-based; design: dose 10 mg/kg, dosed compound name [14C]lixivaptan, route oral
How it was run: (§2)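 Intact SD rats (3/gender) dosed by gavage with [14C]drug 10 mg/kg (10 ml/kg, pluronic F68/water), housed in metabolism cages; urine and feces at 0-8, 8-24 h, then every 24 h to 7 days. Urine counted by LSC; feces homogenized 20% w/w in water, combusted, trapped CO2 counted; cage wash/debris included; % of dose.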

Rattus norvegicus [5] = assay: AUC(0 to t) as total radioactivity in female Sprague-Dawley rat plasma at 10 mg/kg, po administered as single dose via gavage by LC-MS/MS analysis; type: ADME, organism-based; design: dose 10 mg/kg, dosed compound name [14C]lixivaptan, route oral
How it was run: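 Jugular-cannulated Sprague-Dawley rats (5/gender) were fasted 18 h and gavaged once with 10 mg/kg [14C]lixivaptan suspended in water/pluronic F68. K2EDTA blood was taken at 0.25–168 h, with donor blood replaced from 1 h on. Total radioactivity was read by LSC (ng-equiv/ml) and parent by validated LC-MS/MS. Noncompartmental Cmax, log-linear kel and trapezoidal AUC followed.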

Homo sapiens [6] = assay: Cmax in human at 100 mg, po
Homo sapiens [7] = assay: Drug level in human plasma at 100 mg, po administered as single dose measured after 24 hrs by liquid scintillation counting; type: ADME, organism-based; design: dosed compound name [14C]lixivaptan; how it was run: as §1
Homo sapiens [8] = assay: AUC (0 to 24 hrs) in human at 100 mg, po administered as single dose; type: ADME, organism-based, Plasma; design: time < 24 hr, dose 100 mg, route oral, dosed compound name [14C]lixivaptan
How it was run: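 Healthy young men fasted 10 h and took one oral dose of [14C]lixivaptan, 100 mg (200 µCi) as two capsules with water, eating 4 h later. Plasma from each subject at 0.5, 2, 4, 8, 12, 24 and 36 h was acetonitrile-extracted and profiled by C18 radio-HPLC (formic acid/acetonitrile gradient) with flow detection. Component concentrations were % of radioactivity × total plasma radioactivity, giving AUC0-24 in ng-equiv.h/ml.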

Rattus norvegicus [9] = assay: Total Drug recovery in male Sprague-Dawley rat at 10 mg/kg, po administered as single dose via gavage measured after 168 hrs by liquid scintillation counting; type: ADME, organism-based; design: dose 10 mg/kg, dosed compound name [14C]lixivaptan, route oral
How it was run: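 Intact rats, 3/gender, given [14C]drug as a suspension in deionized water with pluronic F68 (10 ml/kg, ~29.8 μCi/mg), fasted 18 h before dosing, fed 4 h after. Urine and feces collected at 0-8, 8-24 h, then every 24 h for 7 days. Feces homogenized, combusted and counted; urine counted by LSC in duplicate. Recovery is % of dose, including cage wash/debris.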

Homo sapiens [10] = assay: Cmax as total radioactivity in human plasma at 100 mg, po administered as single dose by LC-MS/MS analysis; type: ADME, organism-based; design: dose 100 mg, route oral, dosed compound name [14C]lixivaptan
How it was run: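 Fasted healthy males took one oral 100 mg (200 µCi) [14C]lixivaptan dose. Plasma was drawn from predose to 144 h. Total radioactivity was measured by LSC and converted to ng-equiv/ml via the dose specific activity; lixivaptan by validated LC-MS/MS. Noncompartmental analysis: Cmax observed; kel by log-linear regression; AUC0-t by linear trapezoid; extrapolation as Cest/kel.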

Rattus norvegicus [11] = assay: Drug level in male Sprague-Dawley rat plasma at 10 mg/kg, po administered as single dose via gavage measured after 1 hr by liquid scintillation counting; type: ADME, organism-based; design: dose 10 mg/kg, dosed compound name [14C]lixivaptan, route oral
How it was run: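 Single oral gavage of [14C]drug (10 mg/kg, 10 ml/kg) as suspension in deionized water with pluronic F68, ~29.8 µCi/mg; SD rats fasted 18 h, fed 4 h post-dose. Blood by cardiac puncture under isoflurane, 3 rats/time/gender, into K2EDTA at 1, 8, 24 h; plasma extracted twice with 2 vol acetonitrile, radio-HPLC on C18 with flow radioactivity detection, expressed as % plasma radioactivity.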

Rattus norvegicus [12] = assay: AUC (0 to 24 hrs) in female Sprague-Dawley rat at 10 mg/kg, po administered as single dose via gavage; type: ADME, organism-based, Plasma; design: time < 24 hr, dose 10 mg/kg, dosed compound name [14C]lixivaptan, route oral
How it was run: (§3)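 Sprague-Dawley rats (9/gender) were fasted 18 h and gavaged once with [14C]lixivaptan at 10 mg/kg (10 ml/kg), about 29.8 µCi/mg, suspended in deionized water with pluronic F68. Plasma came by cardiac puncture under isoflurane at 1, 8 and 24 h (3/gender/time) and was extracted twice with 2 volumes of acetonitrile. C18 radio-HPLC with a flow scintillation detector gave percent of plasma radioactivity per peak.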

Rattus norvegicus [13] = assay: AUC (0 to 24 hrs) in male Sprague-Dawley rat at 10 mg/kg, po administered as single dose via gavage; type: ADME, organism-based, Plasma; design: time < 24 hr, dose 10 mg/kg, dosed compound name [14C]lixivaptan, route oral; how it was run: as §3
[14] = Drug recovery in bile of bile duct-cannulated male Sprague-Dawley rat at 10 mg/kg, po administered as single dose via gavage measured from 0 to 48 hrs by liquid scintillation counting; type: ADME, organism-based; design: dose 10 mg/kg, dosed compound name [14C]lixivaptan, route oral
How it was run: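 Bile-duct cannulated SD rats (n=5) got single gavage of [14C]drug 10 mg/kg as pluronic F68/water suspension. Bile collected on wet ice at 0-4, 4-8, 8-24, 24-48 h; drinking water supplemented with bile salts and electrolytes. Duplicate aliquots counted by liquid scintillation; expressed as % of dose.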

Canis familiaris [15] = assay: Drug level in beagle dog plasma at 10 mg/kg, po administered as single dose measured after 8 hrs by liquid scintillation counting; type: ADME, organism-based, Canis lupus familiaris; design: dose 10 mg/kg, dosed compound name [14C]lixivaptan, route oral
How it was run: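 Four male beagles fasted 18 h were gavaged once with [14C]lixivaptan at 10 mg/kg (2 ml/kg). The 5.0 mg/ml suspension was in deionized water with pluronic F68 (1.04 µCi/mg). Jugular K2EDTA plasma was taken at 2, 8 and 24 h and extracted twice with 2 volumes of acetonitrile. Profiling used C18 radio-HPLC (ammonium formate/acetonitrile gradient) with on-line flow scintillation detection. Each peak is reported as percent of plasma radioactivity.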

Rattus norvegicus [16] = assay: Drug recovery in cage wash/debris of male Sprague-Dawley rat at 10 mg/kg, po administered as single dose via gavage measured after 168 hrs by liquid scintillation counting; type: ADME, organism-based; design: dose 10 mg/kg, dosed compound name [14C]lixivaptan, route oral; how it was run: as §2

Compound recovery (Homo sapiens [1]): 3.6%
t1/2 (Rattus norvegicus [2]): 36.6 h
Radiolabel recovery (Canis familiaris [3]): 95.9%
Radiolabel recovery (Rattus norvegicus [4]): 103%
AUCt (Rattus norvegicus [5]): 36700 ng.Eq.hr/ml
Cmax (Homo sapiens [6]): 454 ngequiv/ml
Compound recovery (Homo sapiens [7]): 5.5%
AUC (Homo sapiens [8]): 1860 ng.Eq.hr/ml
Radiolabel recovery (Rattus norvegicus [9]): 99%
Cmax (Homo sapiens [10]): 1770 ngequiv/ml
Compound recovery (Rattus norvegicus [11]): 4.1%
AUC (Rattus norvegicus [12]): 5580 ng.Eq.hr/ml
AUC (Rattus norvegicus [13]): 632 ng.Eq.hr/ml
Radiolabel recovery [14]: 65.4%
Compound recovery (Canis familiaris [15]): 14.9%
Radiolabel recovery (Rattus norvegicus [16]): 2.2%
SMILES: Cc1ccc(F)cc1[14C](=O)Nc1ccc(C(=O)N2Cc3cccn3Cc3ccccc32)c(Cl)c1
